Assay results as given in ChEMBL document CHEMBL1135657, “Novel dual inhibitors of AChE and MAO derived from hydroxy aminoindan and phenethylamine as potential treatment for Alzheimer's disease” (J Med Chem, 2002).

Legend:
Acetylcholinesterase [1] = target: T1, Acetylcholinesterase (Homo sapiens, UniProt P22303); experiment: In vitro inhibitory concentration against purified Acetylcholinesterase of human erythrocytes; value ranges from 7.3-50.4
[2] = target: T2, Amine oxidase [flavin-containing] B (Rattus norvegicus, UniProt P19643); experiment: In vitro inhibitory concentration against Monoamine oxidase B of rat brain homogenates; value ranges from 0.4-1.3; type: tissue-based
T2 sequence (P19643 whole entry): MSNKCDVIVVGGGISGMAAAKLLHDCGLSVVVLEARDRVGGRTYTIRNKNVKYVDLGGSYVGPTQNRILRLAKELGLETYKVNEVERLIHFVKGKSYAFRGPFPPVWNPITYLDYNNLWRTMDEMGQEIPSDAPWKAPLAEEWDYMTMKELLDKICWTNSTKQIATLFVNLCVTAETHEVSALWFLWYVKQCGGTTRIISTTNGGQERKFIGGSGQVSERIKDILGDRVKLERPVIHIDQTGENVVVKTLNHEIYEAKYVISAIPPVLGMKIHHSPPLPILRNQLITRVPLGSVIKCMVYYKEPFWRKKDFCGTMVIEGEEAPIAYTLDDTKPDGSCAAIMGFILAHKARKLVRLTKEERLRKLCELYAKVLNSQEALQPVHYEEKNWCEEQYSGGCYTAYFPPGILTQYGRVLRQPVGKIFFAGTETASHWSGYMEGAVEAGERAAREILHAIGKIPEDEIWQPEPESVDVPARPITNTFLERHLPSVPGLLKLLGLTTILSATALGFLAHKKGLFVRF

[3] = target: T3, Amine oxidase [flavin-containing] A (Rattus norvegicus, UniProt P21396); experiment: In vitro inhibitory concentration against Monoamine oxidase A of rat brain homogenates; value ranges from 0.5-1.4; type: tissue-based
T3 sequence (P21396 whole entry): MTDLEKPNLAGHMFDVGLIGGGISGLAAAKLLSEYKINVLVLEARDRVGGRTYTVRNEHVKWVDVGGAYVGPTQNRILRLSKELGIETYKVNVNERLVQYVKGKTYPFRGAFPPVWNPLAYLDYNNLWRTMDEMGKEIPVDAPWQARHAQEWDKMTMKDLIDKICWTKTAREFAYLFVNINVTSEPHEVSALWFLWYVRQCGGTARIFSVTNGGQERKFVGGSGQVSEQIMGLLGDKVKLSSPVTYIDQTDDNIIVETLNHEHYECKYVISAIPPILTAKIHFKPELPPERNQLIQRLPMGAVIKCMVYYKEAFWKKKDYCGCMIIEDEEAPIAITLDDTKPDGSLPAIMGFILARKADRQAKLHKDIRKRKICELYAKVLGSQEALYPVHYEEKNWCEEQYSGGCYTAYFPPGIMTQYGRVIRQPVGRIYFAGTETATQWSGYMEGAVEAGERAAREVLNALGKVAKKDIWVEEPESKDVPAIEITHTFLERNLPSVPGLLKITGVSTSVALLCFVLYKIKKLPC

Acetylcholinesterase [4] = target: T1, Acetylcholinesterase; experiment: In vitro inhibitory concentration against purified Acetylcholinesterase of human erythrocytes; value ranges from 0.16-0.18
Butyrylcholinesterase [5] = target: T4, Butyrylcholinesterase (Equus caballus, UniProt Q9N1N9); experiment: In vitro inhibitory concentration against Butyrylcholinesterase of horse serum; value ranges from 0.23-0.26
T4 sequence (Q9N1N9 whole entry): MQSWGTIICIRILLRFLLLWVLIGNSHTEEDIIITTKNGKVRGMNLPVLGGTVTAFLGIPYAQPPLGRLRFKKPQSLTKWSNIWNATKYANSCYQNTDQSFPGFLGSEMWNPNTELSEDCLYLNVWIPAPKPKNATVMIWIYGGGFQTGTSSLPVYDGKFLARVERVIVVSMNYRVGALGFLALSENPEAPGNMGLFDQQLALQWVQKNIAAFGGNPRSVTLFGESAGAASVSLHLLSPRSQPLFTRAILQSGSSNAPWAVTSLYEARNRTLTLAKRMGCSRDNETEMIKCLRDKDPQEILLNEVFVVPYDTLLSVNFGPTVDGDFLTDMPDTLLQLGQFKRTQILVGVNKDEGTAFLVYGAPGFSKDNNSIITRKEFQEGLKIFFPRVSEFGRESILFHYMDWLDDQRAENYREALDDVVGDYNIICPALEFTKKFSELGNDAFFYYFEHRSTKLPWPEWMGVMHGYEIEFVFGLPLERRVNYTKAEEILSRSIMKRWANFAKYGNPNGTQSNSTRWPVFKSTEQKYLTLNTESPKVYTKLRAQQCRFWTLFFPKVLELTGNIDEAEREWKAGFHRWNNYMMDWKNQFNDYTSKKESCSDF
Method in brief: (§1)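 Ellman assay followed, with 200 µM butyrylthiocholine as substrate. Runs were in triplicate with four-point dose-response curves. IC50 and fiducial limits came from log concentration versus % inhibition.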

[6] = target: T2, Amine oxidase [flavin-containing] B; experiment: In vitro inhibitory concentration against Monoamine oxidase B of rat brain homogenates; type: tissue-based
[7] = target: T3, Amine oxidase [flavin-containing] A; experiment: In vitro inhibitory concentration against Monoamine oxidase A of rat brain homogenates; value ranges from 230-820; type: tissue-based
Butyrylcholinesterase [8] = target: T4, Butyrylcholinesterase; experiment: In vitro inhibitory concentration against Butyrylcholinesterase of horse serum; value ranges from 0.22-1.54; method in brief: as §1
[9] = target: T2, Amine oxidase [flavin-containing] B; set-up: species or system Brain
[10] = target: T3, Amine oxidase [flavin-containing] A; experiment: In vitro inhibitory concentration against Monoamine oxidase A of rat brain homogenates; value ranges from 1.7-3.9; type: tissue-based
Acetylcholinesterase [11] = target: T1, Acetylcholinesterase; experiment: In vitro inhibitory concentration against purified Acetylcholinesterase of human erythrocytes; value ranges from 2.0-15.2
Butyrylcholinesterase [12] = target: T4, Butyrylcholinesterase; experiment: In vitro inhibitory concentration against Butyrylcholinesterase of horse serum; value ranges from 4.8-73.9; method in brief: as §1
[13] = target: T3, Amine oxidase [flavin-containing] A; experiment: In vitro inhibitory concentration against Monoamine oxidase A of rat brain homogenates; type: tissue-based
Acetylcholinesterase [14] = target: T1, Acetylcholinesterase; experiment: In vitro inhibitory concentration against purified Acetylcholinesterase of human erythrocytes; value ranges from 2.2-6.4
[15] = target: T3, Amine oxidase [flavin-containing] A; experiment: In vitro inhibitory concentration against Monoamine oxidase A of rat brain homogenates; value ranges from 0.47; type: tissue-based
Acetylcholinesterase [16] = target: T1, Acetylcholinesterase; experiment: In vitro inhibitory concentration against purified Acetylcholinesterase of human erythrocytes; value ranges from 1.66-3.14
Acetylcholinesterase [17] = target: T1, Acetylcholinesterase; experiment: In vitro inhibitory concentration against purified Acetylcholinesterase of human erythrocytes; value ranges from 13.6-198
Butyrylcholinesterase [18] = target: T4, Butyrylcholinesterase; experiment: In vitro inhibitory concentration against Butyrylcholinesterase of horse serum; value ranges from 2.77-15.4; method in brief: as §1
Acetylcholinesterase [19] = target: T1, Acetylcholinesterase; experiment: In vitro inhibitory concentration against purified Acetylcholinesterase of human erythrocytes
[20] = target: T3, Amine oxidase [flavin-containing] A; experiment: In vitro inhibitory concentration against Monoamine oxidase A of rat brain homogenates; value ranges from 75-240; type: tissue-based
[21] = target: T2, Amine oxidase [flavin-containing] B; experiment: In vitro inhibitory concentration against Monoamine oxidase B of rat brain homogenates; value ranges from 77-123
Acetylcholinesterase [22] = target: T1, Acetylcholinesterase; experiment: In vitro inhibitory concentration against purified Acetylcholinesterase of human erythrocytes; value ranges from 8.6-49.9

T1 sequence (P22303 whole entry): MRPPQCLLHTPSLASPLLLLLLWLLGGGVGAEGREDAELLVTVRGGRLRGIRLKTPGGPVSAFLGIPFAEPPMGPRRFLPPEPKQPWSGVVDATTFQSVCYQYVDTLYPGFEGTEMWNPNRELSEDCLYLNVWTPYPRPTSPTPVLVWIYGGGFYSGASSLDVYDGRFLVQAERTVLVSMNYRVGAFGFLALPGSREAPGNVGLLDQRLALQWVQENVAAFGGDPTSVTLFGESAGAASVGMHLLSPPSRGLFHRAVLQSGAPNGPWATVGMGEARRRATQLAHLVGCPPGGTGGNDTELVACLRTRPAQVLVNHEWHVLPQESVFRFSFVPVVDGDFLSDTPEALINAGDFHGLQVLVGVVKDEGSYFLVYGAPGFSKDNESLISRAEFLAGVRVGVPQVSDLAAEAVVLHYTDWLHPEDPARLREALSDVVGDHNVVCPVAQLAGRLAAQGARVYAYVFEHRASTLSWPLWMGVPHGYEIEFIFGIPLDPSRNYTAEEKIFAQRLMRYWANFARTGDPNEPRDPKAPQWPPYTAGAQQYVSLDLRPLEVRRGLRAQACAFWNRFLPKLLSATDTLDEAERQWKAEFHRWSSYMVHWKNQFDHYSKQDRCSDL

In the case of C#CCN(C)CCc1cccc(OC(=O)N(C)CC)c1, the IC50 (Acetylcholinesterase [1]) is reported as 16.6 µM, the IC50 [2] is reported as 0.8 µM and the IC50 [3] is reported as 0.8 µM.
With C#CC(C)NCCc1cccc(OC(=O)N(C)C)c1 (stereo not drawn) the IC50 (Acetylcholinesterase [4]) was 0.17 µM, the IC50 (Butyrylcholinesterase [5]) was 0.24 µM and the IC50 [6] was > 1000 µM. It also gave an IC50 [7] of 440 µM.
C#CCNCCc1cccc(OC(=O)N(C)CC)c1 showed an IC50 (Butyrylcholinesterase [8]) of 0.54 µM, an IC50 [9] of 7.8 µM and an IC50 [10] of 2.6 µM.
In the case of C#CCN[C@H]1CCc2ccc(OC(=O)N(C)CCC)cc21, the IC50 (Acetylcholinesterase [11]) is reported as 8.5 µM, the IC50 (Butyrylcholinesterase [12]) is reported as 12.4 µM and the IC50 [6] is reported as > 1000 µM. The IC50 [13] was > 1000 µM.
C#CCN(C)[C@@H](C)Cc1cccc(OC(=O)N(C)CCCCCC)c1 was tested, and the IC50 (Acetylcholinesterase [14]) was 3.4 µM.
C#CCNC1CCc2ccc(O)cc21 (stereo not drawn) showed an IC50 [15] of 0.67 µM.
CN(C)C(=O)Oc1ccc2c(c1)C(N(C)C)CC2 (stereo not drawn) was tested, and the IC50 (Acetylcholinesterase [16]) was 2.15 µM.
Work on C#CCNC1CCc2ccc(OC(=O)N(C)C3CCCCC3)cc21 (stereo not drawn) yielded an IC50 (Acetylcholinesterase [17]) of 41.2 µM and an IC50 (Butyrylcholinesterase [18]) of 5.56 µM.
C#CCNC1CCc2ccc(OC(=S)N(C)C)cc21 (stereo not drawn) was tested, and the IC50 (Acetylcholinesterase [19]) was > 500 µM, the IC50 [20] was 130 µM and the IC50 [21] was 98 µM.
For C#CCN(CC)C1CCc2ccc(OC(=O)N(C)C)cc21 (stereo not drawn), the IC50 (Acetylcholinesterase [22]) was 17.9 µM.
